Data on eleven molecules can be found in ChEMBL document CHEMBL3046445, “Steroid conjugates: Synthesis and preliminary biological testing of pro-juvenoids” (2010).

For test [1], the system named is Pyrrhocoris apterus. Briefly: Inhibition of metamorphosis in freshly molted Pyrrhocoris apterus (red firebug) fifth-instar nymph assessed as compound dose per individual causing reduction in metamorphosis by topical screening test. It counts as functional. The method, boiled down: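 Topical application with a Burkhard microapplicator; acetone alone served as the reference treatment. Ten insects per dose, three replicates. Insects were held in Petri dishes at 25 ± 0.5 °C, 16L:8D, 50 ± 5% RH, and checked daily. The degree of metamorphosis inhibition was scored morphologically after the next molt. ID-50 per individual was computed from linear regression tested by ANOVA.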

In test [2] the test system is Pyrrhocoris apterus. As to the kind of experiment: Inhibition of metamorphosis in freshly molted Pyrrhocoris apterus (red firebug) fourth-instar nymph assessed as compound dose per individual causing reduction in metamorphosis by oral drinking assay. It counts as functional. The method, boiled down: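 Drinking assay: compound in acetone was added to distilled water with Tween-80 at 0.025, 0.25, 2.5 and 25 per microlitre. It was offered in cotton-plugged glass vials at the end of the fourth nymphal instar, with the acetone/water/Tween-80 mixture as reference. Ten insects per concentration, three replicates, 25 ± 0.5 °C, 16L:8D, 50 ± 5% RH. Metamorphosis inhibition was scored morphologically after the last ecdysis.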

`CCOC(=O)NCCOc1ccc(C[C@@H]2CCCC[C@@H]2OC(=O)CCC(=O)O[C@H]2CC[C@@]3(C)C(=CC[C@H]4[C@@H]5CC[C@H]([C@H](C)/C=C/[C@@H](CC)C(C)C)[C@@]5(C)CC[C@@H]43)C2)cc1`: the ID50 in test [1] is 0.0185 µg; in test [2] it was 4.989 µg.

Regarding `CCOC(=O)NCCOc1ccc(Oc2ccccc2)cc1` [PHENOXYCARB], the ID50 in test [1] was 0.09 µg; in test [2] it was 0.2 µg.

Regarding `CCOC(=O)NCCOc1ccc(C[C@@H]2CCCC[C@@H]2O)cc1` (relative stereo), the ID50 in test [1] is 0.001 µg; in test [2], 0.0012 µg.

Take `CCOC(=O)NCCOc1ccc(C[C@@H]2CCCC[C@@H]2OC(=O)CC[C@@H](C)[C@H]2CC[C@H]3[C@@H]4[C@H](OC=O)C[C@@H]5C[C@H](OC=O)CC[C@]5(C)[C@H]4C[C@H](OC=O)[C@]23C)cc1`: the ID50 in test [1] was found to be 0.094 µg; in test [2], 0.051 µg.

As to `COC(C)(C)CCC[C@H](C)C/C=C/C(C)=C/C(=O)OC(C)C` [METHOPRENE], the figures for the ID50 in test [1] and in test [2] were 0.01 µg and 0.41 µg, respectively.

In the case of `CCOC(=O)NCCOc1ccc(C[C@@H]2CCCC[C@@H]2OC(=O)CC[C@@H](C)[C@H]2CC[C@H]3[C@@H]4[C@H](OC=O)C[C@@H]5C[C@H](O)CC[C@]5(C)[C@H]4C[C@H](OC=O)[C@]23C)cc1`, the ID50 in test [1] is 0.062 µg; in test [2], 0.423 µg.

Take `CCOC(=O)NCCOc1ccc(C[C@H]2CCCC[C@@H]2OC(=O)CCC(=O)O[C@H]2CC[C@@]3(C)C(=CC[C@H]4[C@@H]5CC[C@H]([C@H](C)/C=C/[C@@H](CC)C(C)C)[C@@]5(C)CC[C@@H]43)C2)cc1`: the results for the ID50 in test [1] and in test [2] were above 5 µg and above 25 µg, respectively.

With `CC(COc1ccc(Oc2ccccc2)cc1)Oc1ccccn1` (configuration not stated) [PYRIPROXYFEN], the ID50 is 2.3 µg in test [1] and 25 µg in test [2].

`CCOC(=O)NCCOc1ccc(C[C@H]2CCCC[C@@H]2O)cc1` (relative stereo): the ID50 in test [1] came out at 0.71 µg; in test [2], 0.5 µg.

For `CCOC(=O)NCCOc1ccc(C[C@H]2CCCC[C@@H]2OC(=O)CC[C@@H](C)[C@H]2CC[C@H]3[C@@H]4[C@H](OC=O)C[C@@H]5C[C@H](OC=O)CC[C@]5(C)[C@H]4C[C@H](OC=O)[C@]23C)cc1`, the figures for the ID50 in test [1] and in test [2] were 1.775 µg and 6.153 µg, respectively.

As to `CCOC(=O)NCCOc1ccc(C[C@H]2CCCC[C@@H]2OC(=O)CC[C@@H](C)[C@H]2CC[C@H]3[C@@H]4[C@H](OC=O)C[C@@H]5C[C@H](O)CC[C@]5(C)[C@H]4C[C@H](OC=O)[C@]23C)cc1`, the results for the ID50 in test [1] and in test [2] were above 5 µg and above 25 µg, respectively.
